According to ChEMBL document CHEMBL4689842, “EUbOPEN Chemogenomics Library wave 1” (2021):

Test system: HEK-293T
Experiment: Multiplex assay against HEK293T;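 on Population Tubulin-Different-Phenotype (%): share of the cells with healthy nuclei that show this phenotype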
Type: toxicity, cell-based
Conditions: human
Procedure, shortened: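 Values for tubulin, mitochondrial-mass and membrane-permeability phenotypes are per cents of cells with healthy nuclei. These cells were identified by CellPathfinder machine-learning gating of live cells that had been stained at seeding with Hoechst33342, BioTracker Green Microtubule Cytoskeleton Dye, MitoTracker Red and Annexin V Alexa Fluor 680 and imaged on a CQ1 microscope at 37°C and 5% CO2 after compound addition. The gating first set Hoechst high-intensity objects apart from normal cells, then split normal cells into healthy, pyknosed or fragmented nuclei, and pyknosed cells into mitotic or apoptotic.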

[1] = 12 h, 1 µM, compound concentration 1 uM, replicate 1
[2] = 12 h, 1 µM, compound concentration 1 uM, replicate 2
[3] = 12 h, 10 µM, compound concentration 10 uM, replicate 1
[4] = 12 h, 10 µM, compound concentration 10 uM, replicate 2
[5] = 24 h, 1 µM, compound concentration 1 uM, replicate 1
[6] = 24 h, 1 µM, compound concentration 1 uM, replicate 2
[7] = 24 h, 10 µM, compound concentration 10 uM, replicate 1
[8] = 24 h, 10 µM, compound concentration 10 uM, replicate 2
[9] = 48 h, 1 µM, compound concentration 1 uM, replicate 1
[10] = 48 h, 1 µM, compound concentration 1 uM, replicate 2
[11] = 48 h, 10 µM, compound concentration 10 uM, replicate 1
[12] = 48 h, 10 µM, compound concentration 10 uM, replicate 2

C=CC(=O)Nc1cccc(C(=O)Nc2ccc(Nc3cc(-c4[nH]c(SC)nc4C)ccn3)cc2)c1 was tested, and the “Population Apoptotic (%)” value [1] was 48%, the “Population Fragmented Nuclei (%)” value [1] was 16% and the “Population Healthy Nuclei (%)” value [1] was 29%. The “Population Hoechst High Intensity Objects (%)” value [1] was 14%, the “Population Membrane Permeable-Phenotype (%)” value [1] was 4% and the “Population Mitochondria Different-Phenotype (%)” value [1] was 80%. The “Population Mitotic Cells (%)” value [1] was 51%, the “Population Normal (%)” value [1] was 85% and the “Population Pyknosed Nuclei (%)” value [1] was 54%. For the same compound, the “Population Tubulin-Different-Phenotype (%)” value [1] was 54%, the “Total Cell Count” value [1] was 327 and the “Population Apoptotic (%)” value [2] was 5%. The “Population Fragmented Nuclei (%)” value [2] was 7%, the “Population Healthy Nuclei (%)” value [2] was 45% and the “Population Hoechst High Intensity Objects (%)” value [2] was 5%. The “Population Membrane Permeable-Phenotype (%)” value [2] was 2%, the “Population Mitochondria Different-Phenotype (%)” value [2] was 24% and the “Population Mitotic Cells (%)” value [2] was 94%. The “Population Normal (%)” value [2] was 94%, the “Population Pyknosed Nuclei (%)” value [2] was 47% and the “Population Tubulin-Different-Phenotype (%)” value [2] was 17%. The “Total Cell Count” value [2] was 190, the “Population Apoptotic (%)” value [3] was 48% and the “Population Fragmented Nuclei (%)” value [3] was 18%. For the same compound, the “Population Healthy Nuclei (%)” value [3] was 30%, the “Population Hoechst High Intensity Objects (%)” value [3] was 14% and the “Population Membrane Permeable-Phenotype (%)” value [3] was 20%. For the same compound, the “Population Mitochondria Different-Phenotype (%)” value [3] was 83%, the “Population Mitotic Cells (%)” value [3] was 51% and the “Population Normal (%)” value [3] was 85%. For the same compound, the “Population Pyknosed Nuclei (%)” value [3] was 51%, the “Population Tubulin-Different-Phenotype (%)” value [3] was 70% and the “Total Cell Count” value [3] was 210. The “Population Apoptotic (%)” value [4] was 29%, the “Population Fragmented Nuclei (%)” value [4] was 4% and the “Population Healthy Nuclei (%)” value [4] was 29%. The “Population Hoechst High Intensity Objects (%)” value [4] was 6%, the “Population Membrane Permeable-Phenotype (%)” value [4] was 19% and the “Population Mitochondria Different-Phenotype (%)” value [4] was 34%. The “Population Mitotic Cells (%)” value [4] was 70%, the “Population Normal (%)” value [4] was 93% and the “Population Pyknosed Nuclei (%)” value [4] was 65%. The “Population Tubulin-Different-Phenotype (%)” value [4] was 82%, the “Total Cell Count” value [4] was 240 and the “Population Apoptotic (%)” value [5] was 48%. The “Population Fragmented Nuclei (%)” value [5] was 15%, the “Population Healthy Nuclei (%)” value [5] was 35% and the “Population Hoechst High Intensity Objects (%)” value [5] was 17%. For the same compound, the “Population Membrane Permeable-Phenotype (%)” value [5] was 3%, the “Population Mitochondria Different-Phenotype (%)” value [5] was 58% and the “Population Mitotic Cells (%)” value [5] was 51%. For the same compound, the “Population Normal (%)” value [5] was 82%, the “Population Pyknosed Nuclei (%)” value [5] was 49% and the “Population Tubulin-Different-Phenotype (%)” value [5] was 48%. For the same compound, the “Total Cell Count” value [5] was 365, the “Population Apoptotic (%)” value [6] was 13% and the “Population Fragmented Nuclei (%)” value [6] was 5%. The “Population Healthy Nuclei (%)” value [6] was 64%, the “Population Hoechst High Intensity Objects (%)” value [6] was 1% and the “Population Membrane Permeable-Phenotype (%)” value [6] was 10%. The “Population Mitochondria Different-Phenotype (%)” value [6] was 16%, the “Population Mitotic Cells (%)” value [6] was 86% and the “Population Normal (%)” value [6] was 98%. The “Population Pyknosed Nuclei (%)” value [6] was 30%, the “Population Tubulin-Different-Phenotype (%)” value [6] was 34% and the “Total Cell Count” value [6] was 227. The “Population Apoptotic (%)” value [7] was 48%, the “Population Fragmented Nuclei (%)” value [7] was 20% and the “Population Healthy Nuclei (%)” value [7] was 40%. For the same compound, the “Population Hoechst High Intensity Objects (%)” value [7] was 18%, the “Population Membrane Permeable-Phenotype (%)” value [7] was 5% and the “Population Mitochondria Different-Phenotype (%)” value [7] was 80%. For the same compound, the “Population Mitotic Cells (%)” value [7] was 52%, the “Population Normal (%)” value [7] was 81% and the “Population Pyknosed Nuclei (%)” value [7] was 39%. The “Population Tubulin-Different-Phenotype (%)” value [7] was 72%, the “Total Cell Count” value [7] was 233 and the “Population Apoptotic (%)” value [8] was 31%. For the same compound, the “Population Fragmented Nuclei (%)” value [8] was 5%, the “Population Healthy Nuclei (%)” value [8] was 51% and the “Population Hoechst High Intensity Objects (%)” value [8] was 5%. The “Population Membrane Permeable-Phenotype (%)” value [8] was 19%, the “Population Mitochondria Different-Phenotype (%)” value [8] was 34% and the “Population Mitotic Cells (%)” value [8] was 68%. The “Population Normal (%)” value [8] was 94%, the “Population Pyknosed Nuclei (%)” value [8] was 43% and the “Population Tubulin-Different-Phenotype (%)” value [8] was 81%. For the same compound, the “Total Cell Count” value [8] was 284, the “Population Apoptotic (%)” value [9] was 38% and the “Population Fragmented Nuclei (%)” value [9] was 17%. For the same compound, the “Population Healthy Nuclei (%)” value [9] was 36%, the “Population Hoechst High Intensity Objects (%)” value [9] was 16% and the “Population Membrane Permeable-Phenotype (%)” value [9] was 6%. For the same compound, the “Population Mitochondria Different-Phenotype (%)” value [9] was 34%, the “Population Mitotic Cells (%)” value [9] was 61% and the “Population Normal (%)” value [9] was 83%. The “Population Pyknosed Nuclei (%)” value [9] was 45%, the “Population Tubulin-Different-Phenotype (%)” value [9] was 38% and the “Total Cell Count” value [9] was 393. For the same compound, the “Population Apoptotic (%)” value [10] was 12%, the “Population Fragmented Nuclei (%)” value [10] was 7% and the “Population Healthy Nuclei (%)” value [10] was 78%. For the same compound, the “Population Hoechst High Intensity Objects (%)” value [10] was 2%, the “Population Membrane Permeable-Phenotype (%)” value [10] was 10% and the “Population Mitochondria Different-Phenotype (%)” value [10] was 8%. The “Population Mitotic Cells (%)” value [10] was 87%, the “Population Normal (%)” value [10] was 97% and the “Population Pyknosed Nuclei (%)” value [10] was 13%. The “Population Tubulin-Different-Phenotype (%)” value [10] was 26%, the “Total Cell Count” value [10] was 435 and the “Population Apoptotic (%)” value [11] was 52%. For the same compound, the “Population Fragmented Nuclei (%)” value [11] was 15%, the “Population Healthy Nuclei (%)” value [11] was 43% and the “Population Hoechst High Intensity Objects (%)” value [11] was 14%. The “Population Membrane Permeable-Phenotype (%)” value [11] was 4%, the “Population Mitochondria Different-Phenotype (%)” value [11] was 54% and the “Population Mitotic Cells (%)” value [11] was 47%. For the same compound, the “Population Normal (%)” value [11] was 85%, the “Population Pyknosed Nuclei (%)” value [11] was 40% and the “Population Tubulin-Different-Phenotype (%)” value [11] was 69%. The “Total Cell Count” value [11] was 271, the “Population Apoptotic (%)” value [12] was 25% and the “Population Fragmented Nuclei (%)” value [12] was 8%. The “Population Healthy Nuclei (%)” value [12] was 75%, the “Population Hoechst High Intensity Objects (%)” value [12] was 3% and the “Population Membrane Permeable-Phenotype (%)” value [12] was 19%. The “Population Mitochondria Different-Phenotype (%)” value [12] was 14%, the “Population Mitotic Cells (%)” value [12] was 74% and the “Population Normal (%)” value [12] was 96%. The “Population Pyknosed Nuclei (%)” value [12] was 15%, the “Population Tubulin-Different-Phenotype (%)” value [12] was 64% and the “Total Cell Count” value [12] was 503.
